Most compounds without a hit are left out; they make up all but 1.3% or so of the library.
G6PDH counter – inhibits Leuconostoc G6PDH, flagging false hits in G6PDH-based assays. inhibition, % at 5 µM. Purified L. mesenteroides G6PDH, diaphorase/resazurin coupled fluorescence, 45 min. AID 1020. 200,000 compounds, 0.12% hits; in the data active means inhibition above about 50%
Diaphorase inh – counter-screen for diaphorase-based assays: diaphorase inhibitors and chemical oxidizers. diaphorase resazurin-to-resorufin fluorescence, NADH, 16 min; bacterial (C. kluyveri) enzyme, not human. inhibition, % at 20 µM. 190,000 compounds, 0.69% hits;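 active means primary screen inhibition at 20 µM above a set limit, cut at about 50% in these data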;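 further: plate controls were DMSO with full reaction for no effect and wells lacking NADH for full effect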
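Assay system – diaphorase enzyme from Clostridium kluyveri · Amount – diaphorase 0.14 U/mL (working solution) · Times – reaction incubation of 16 min at room temperature · Controls – No-NADH positive control and DMSO neutral control · Signal – resorufin fluorescence 544/590 nm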
HKDC1 inhibitor – inhibitors of human hexokinase HKDC1. Q2TB90. recombinant HKDC1, G6PDH/diaphorase resazurin coupled fluorescence. inhibition, % at 20 µM. 340,000 compounds, 0.16% hits. AID 493160;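 active means inhibition above about 35% when tested at 20 µM, limit read from the data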;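 further: plate controls were DMSO wells with enzyme for no effect and DMSO wells lacking enzyme for full effect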
Target sequence (Q2TB90 whole entry, looked up): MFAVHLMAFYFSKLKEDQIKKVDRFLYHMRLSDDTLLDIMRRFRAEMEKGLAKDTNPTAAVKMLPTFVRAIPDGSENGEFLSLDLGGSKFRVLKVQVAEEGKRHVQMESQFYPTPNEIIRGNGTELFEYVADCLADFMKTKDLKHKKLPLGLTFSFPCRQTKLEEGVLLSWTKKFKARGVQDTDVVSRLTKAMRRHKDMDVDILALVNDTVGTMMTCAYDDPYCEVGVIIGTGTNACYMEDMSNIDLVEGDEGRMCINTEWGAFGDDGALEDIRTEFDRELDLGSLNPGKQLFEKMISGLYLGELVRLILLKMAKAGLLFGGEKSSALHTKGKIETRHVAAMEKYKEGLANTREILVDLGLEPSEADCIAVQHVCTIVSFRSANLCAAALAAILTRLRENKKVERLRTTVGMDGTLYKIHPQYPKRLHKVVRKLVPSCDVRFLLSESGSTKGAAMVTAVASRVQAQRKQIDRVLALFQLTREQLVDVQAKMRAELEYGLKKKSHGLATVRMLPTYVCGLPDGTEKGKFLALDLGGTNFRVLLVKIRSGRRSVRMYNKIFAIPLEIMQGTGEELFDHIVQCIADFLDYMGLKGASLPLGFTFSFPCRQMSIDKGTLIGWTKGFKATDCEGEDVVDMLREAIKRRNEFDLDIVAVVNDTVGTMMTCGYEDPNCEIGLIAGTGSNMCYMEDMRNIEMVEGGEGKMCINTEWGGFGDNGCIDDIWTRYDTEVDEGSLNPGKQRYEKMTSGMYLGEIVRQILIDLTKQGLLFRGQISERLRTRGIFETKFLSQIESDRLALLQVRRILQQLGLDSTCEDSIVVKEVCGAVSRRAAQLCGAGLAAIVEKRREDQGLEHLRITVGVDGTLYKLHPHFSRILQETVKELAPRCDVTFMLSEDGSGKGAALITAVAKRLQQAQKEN
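Test system: recombinant HKDC1 (HK5) hexokinase enzyme, produced in-house / Doses: 20 µM test compound, 1% DMSO / Timing: 90 min, room temperature / Detection: G6PDH/diaphorase-coupled fluorescence, 1 mM NADP, 100 µM resazurin, 525/613 nm / Control set: DMSO wells with and without enzyme mix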
PfGluPho inh – PfG6PD (Plasmodium falciparum) enzyme inhibition; PfGluPho enzyme, NADPH resazurin-diaphorase fluorescence; inhibition, % at 20 µM; AID 504690; 350,000 compounds, 0.78% hits;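 active means inhibition reaching at least a set limit at 20 µM in the primary screen, cut at about 59% in these data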;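 further: 0% = DMSO wells with substrate and 100% = DMSO wells lacking glucose-6-phosphate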
PfG6PD confirm – confirmation of Plasmodium falciparum G6PD inhibitors; shares compounds with PfGluPho inh; recombinant PfGluPho, NADPH-diaphorase-resazurin fluorescence; inhibition, % at 20 µM; 2,400 compounds, 34% hits; AID 504753;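 active means inhibition of at least 50% at 20 µM in any single replicate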;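 further: 0% = DMSO with substrate and 100% = DMSO lacking glucose-6-phosphate substrate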
Diaphorase 10uM – inhibits diaphorase or oxidizes, flagging false PfG6PD hits | inhibition, % at 20 µM | shares compounds with PfGluPho inh | AID 504862 | 820 compounds, 39% hits | diaphorase-coupled resazurin reduction, fluorescence, NADPH 10 uM;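 active means average inhibition reaching 50% or more with the compound at 20 µM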;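 further: resorufin red fluorescence formed as diaphorase reduces resazurin using NADPH; 0% = DMSO with enzyme and 100% = DMSO without enzyme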
Diaph ctr 30uM – inhibits diaphorase or oxidizes, flagging false PfG6PD hits; shares compounds with PfGluPho inh; Diaphorase/resazurin coupled assay, resorufin fluorescence, 30 uM NADPH; inhibition, % at 20 µM; AID 504863; 820 compounds, 29% hits;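 active means inhibition averaging 50% or more, tested at 20 µM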;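 further: 0% = DMSO with enzyme and 100% = DMSO wells lacking diaphorase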
Active calls of the source: *; · = no result given; ! = a repeat was not active.

SMILES	G6PDH counter	Diaphorase inh	HKDC1 inhibitor	PfGluPho inh	PfG6PD confirm	others
O=C(Cn1sc2ccccc2c1=O)Nc1ccc(Br)cc1	·	·	·	123.0*	90.8*	Diaphorase 10uM=-7.9;Diaph ctr 30uM=4.7
Cc1ccc(/C=C/C(=O)NCCc2cccc(Cl)c2)o1	·	·	-3.6	62.5*	49.1*	Diaphorase 10uM=-5.9;Diaph ctr 30uM=16.2
O=C(CSCc1ccccc1)N/N=C/c1ccccc1OCc1ccccc1	8.2	-4.3	8.5	62.8*	-14.0
COc1ccc(-c2c(C)nn3c(NC4CCCC4)cc(C)nc23)cc1OC	·	·	1.1	23.4	·
O=C1/C(=C/c2ccncc2)Cc2ccccc21	·	·	5.7	-1.4	·
CC(C)(C)c1cc(C(=S)N2CCN(CCO)CC2)cc(C(C)(C)C)c1O	29.9	-0.1	-7.6	60.0*	10.6
CC1OC(Oc2c(-c3cc(O)c(O)c(O)c3)oc3cc(O)cc(O)c3c2=O)C(O)C(O)C1O (configuration not stated)	·	·	5.0	30.6	·
S=c1[nH]nc(Nc2ccc(Cl)cc2)s1	·	·	-1.9	64.5*	35.8
COc1ccc(CN(Cc2cccn2C)S(=O)(=O)c2ccc(C)cc2)cc1	·	·	2.5	66.4*	2.2
CCOc1ccccc1Oc1nc(-c2ccccc2O)nc2ccccc12	·	·	2.2	86.0*	14.8
Cc1sc(-c2ccccn2)nc1OC(=O)c1ccc(Cl)c(Cl)c1	1.2	5.4	-13.2	19.9	·
CCc1ccc(Nc2nnc(SCC(=O)Nc3sccc3C(N)=O)s2)cc1	2.6	24.9	6.3	67.3*	7.0
CCCS(=O)(=O)N1CCC(C(=O)Oc2ccc(OC)cc2)CC1	·	·	-1.3	2.7	·
Cc1cc(C)c(NC(=O)COC(=O)c2cccc3c2C(=O)c2ccccc2C3=O)c(C)c1	10.5	22.0	3.4	3.1	·
CC[n+]1c(/C=C2\C=C(C)CC(C)(C)C2)sc2ccccc21	2.0	30.7	-5.8	61.4*	3.0
COc1ccc(Nc2nc(-c3ccc(OC)cc3)cs2)cc1	-0.3	3.0	-10.5	8.0	·
O=C(/C=C/c1ccc(O)cc1)c1ccccc1	·	·	2.8	-3.0	·
O=C(CSCc1ccc(Cl)cc1)N/N=C/c1ccccc1	-2.5	15.7	3.9	118.1*	92.9*	Diaphorase 10uM=90.3*;Diaph ctr 30uM=79.6*
CC1C(=O)N(Cc2cn(CCC3OCCCO3)nn2)CCS(=O)(=O)N1Cc1ccc(-c2ccncc2)cc1 (configuration not stated)	·	·	·	11.6	·
O=c1c(CN2CCN(c3ccccn3)CC2)coc2ccccc12	-4.9	11.5	-3.9	-6.0	·
COc1ccc(C(c2sc3nc(C)nn3c2O)N2CCc3ccccc3C2)cc1 (configuration not stated)	-3.2	5.4	-3.0	59.1*	-21.5
Cc1ccc(NC(=O)c2cc([N+](=O)[O-])ccc2N2CCOCC2)cc1S(=O)(=O)N(C)C	·	·	3.0	78.1*	35.2
Cc1ccc(-n2c(N)c(C(=O)N3CCCCC3)sc2=S)cc1	3.4	10.2	-3.7	40.7	·
CCCCC1C(=O)N(c2ccccc2)N(c2ccc(O)cc2)C1=O (configuration not stated)	·	·	-1.9	77.8*	53.8*	Diaphorase 10uM=-26.3;Diaph ctr 30uM=-36.0
COC(=O)c1sc(NC(=O)c2cc(-c3ccccc3)nc3ccccc23)c(C#N)c1C	-7.8	11.9	-3.5	64.7*	43.0
SMILES	G6PDH counter	Diaphorase inh	HKDC1 inhibitor	PfGluPho inh	PfG6PD confirm	others
CCN(CC)Cc1cc(Nc2c3ccccc3nc3c4ccccc4n(C)c23)cc(CN(CC)CC)c1O	·	·	20.1	80.3*	28.2
COc1ccccc1N1CCN(C2CCCN(C(=O)CCC(=O)N(C)C)C2)CC1 (configuration not stated)	·	·	-4.7	4.3	·
O=[N+]([O-])c1cc(-c2ccc(C(=S)N3CCOCC3)o2)ccc1Cl	25.0	33.4	13.9	69.3*	40.8
CCOC(=O)/C(=N/Nc1ccc(OC)cc1)N1CCCc2ccccc21	·	·	4.2	111.7*	58.2*	Diaphorase 10uM=55.8*;Diaph ctr 30uM=50.7*
Cc1onc(-c2ccccc2)c1C(=O)N(Cc1ccco1)Cc1cccs1	-3.5	-1.9	-0.5	83.4*	38.7
COc1ccc(C(=O)Nc2nnc(S(=O)(=O)N3CCC(C)CC3)s2)cc1OC	·	·	-2.7	-12.3	·
CCCCN1C(=O)/C(=C2\SC(N3CCCCC3)=NC2=O)c2ccccc21	-3.2	32.2	5.1	65.3*	1.9
CC1(OC(=O)C2CCCC2)C(=O)C=C2C=C(c3ccsc3)N(Cc3ccc4c(c3)OCO4)C=C2C1=O (configuration not stated)	·	·	27.5	61.0*	52.7*	Diaphorase 10uM=8.5;Diaph ctr 30uM=2.9
Oc1cccc2cnccc12	·	·	6.5	19.3	·
Nc1cc2nc[nH]c2cc1N	10.3	60.6*	7.2	59.7*	-10.0
c1ccc(C2=Nn3c(nnc3-c3cc(-c4ccccc4)n[nH]3)SC2)cc1	-5.4	24.2	10.0	59.9*	10.7
O=C1CCC[C@@H]2[C@@H](Cc3ccccc3)[C@H](N3CCN(c4ccccc4)CC3)C[C@@H]3CCN1[C@@H]32	·	·	2.3	107.0*	55.9*	Diaphorase 10uM=59.7*;Diaph ctr 30uM=46.6
O=C(N=Nc1c(O)[nH]c2ccccc12)c1ccccc1NS(=O)(=O)c1cccs1	8.8	12.2	3.8	62.4*	11.9
O=S(=O)(c1ccc(=S)[nH]c1)N1CCCC1	·	·	8.8	59.8*	40.6
Nc1ccc2nc(-c3ccccc3)c(-c3ccccc3)nc2c1	·	·	9.2	78.9*	-1.4
Oc1ccc2ccccc2c1CN1CCN(c2ccccc2)CC1	7.6	17.2	13.7	12.9	·
CCc1cc(CNC(=O)c2ccc(OC3CCN(C(C)=O)CC3)c(OC)c2)on1	·	·	-3.1	3.8	·
Cc1ccc2nc(SCC(=O)N/N=C/c3ccco3)cc(C)c2c1	4.2	24.0	0.2	68.9*	49.9*	Diaphorase 10uM=66.5*;Diaph ctr 30uM=35.9
CN(C)c1ncc(CN2CCC(C(=O)Nc3ccc(-n4cccn4)cc3)CC2)s1	·	·	1.8	6.4	·
Cc1onc(C(=O)Nc2sc3c(c2C(N)=O)CCCC3)c1[N+](=O)[O-]	·	·	-1.6	64.1*	47.2
O=C1CCC2(CCCC2)c2ccccc21	·	·	·	8.4	·
CC(=O)NC(c1ccc(C)cc1)c1cc(Cl)c2cccnc2c1O (configuration not stated)	·	·	-26.0	-10.4	·
